Results on one substance are retold here after paper PMC2948583 (Journal of proteome research, 2010).

Data set [1] relates to whole saliva proteases. The data set can be described thus: Proteolysis of purified statherin in pooled whole saliva. Type of data set: in vitro ADME, human. The conditions noted are these: WS boiled to abolish protease activities; statherin 400 µg/ml; 37°C; RP-HPLC. In short, it runs like this:
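Pooled Parafilm-stimulated whole saliva from four healthy donors, boiled to abolish protease activity. Statherin, purified from parotid secretion by zinc precipitation and RP-HPLC, added to 400 µg/ml final. Incubated at 37°C and sampled at 0, 10, 30, 60 and 90 min. Aliquots boiled 10 min, diluted in 0.1% TFA, and run on analytical C-18 RP-HPLC (0–55% buffer B over 74 min). Intact statherin peak integrated.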

In data set [2] the test system is whole saliva supernatant proteases. Description: Proteolysis of purified statherin in pooled whole saliva supernatant. Type of data set: in vitro ADME, human. The conditions noted are these: WSS boiled to abolish protease activities; statherin 400 µg/ml; 37°C; RP-HPLC. In short, it runs like this:
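Supernatant from pooled stimulated whole saliva (14,000 × g, 20 min, 4°C), boiled to abolish protease activity. Parotid-derived purified statherin added to 400 µg/ml final. Incubated at 37°C and sampled at 0, 1, 3, 5 and 7 h. Aliquots boiled 10 min, diluted in 0.1% TFA, and analysed by analytical C-18 RP-HPLC (0–55% of 80% acetonitrile/0.1% TFA over 74 min). Intact statherin peak area integrated.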

On to “statherin (DSSEEKFLRRIGRFGYGYGPYQPVPEQPLYPQPYQPQYQQYTF; UniProt P02808 20-62, looked up)”, for which the “Stability of statherin in boiled WS (control)” value in data set [1] is recorded as “remained intact”. Besides, the “Stability of statherin in boiled WSS (control)” value in data set [2] is given as “remained intact”.
